Calls of active or inactive are those of the source. The rule behind the calls is not given here.
Experiments:
RAW264.7 [1] = assay: Cytotoxicity against mouse RAW264.7 cells assessed as reduction in cell viability after 24 hrs by MTT assay; format: functional, cell-based; conditions: RAW264.7, 24 h
Procedure, shortened: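 RAW 264.7 mouse macrophage line kept in RPMI 1640 with 10% FBS, L-glutamine and antibiotics. Treated with 1–100 μM for 24 h, then MTT at 37 °C for 4 h. Formazan taken up in DMSO and read at 540 nm. Triplicate, at least three independent experiments. IC50 is the concentration giving 50% loss of viability relative to untreated cells.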

HeLa = assay: Cytotoxicity against human HeLa cells assessed as reduction in cell viability after 24 hrs by MTT assay; format: functional, cell-based
Procedure, shortened: (§1)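 Cancer cells kept in DMEM with 10% FBS, L-glutamine and antibiotics. Exposed to 1–100 μM for 24 h, then MTT at 37 °C for 4 h. Formazan dissolved in DMSO and read at 540 nm. Triplicate wells, at least three independent experiments. Viability reduction expressed against untreated cultures. IC50 is the concentration giving 50% loss of viability.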

HepG2 = assay: Cytotoxicity against human HepG2 cells assessed as reduction in cell viability after 24 hrs by MTT assay; format: functional, cell-based; conditions: HepG2, 24 h; procedure, shortened: as §1
HT-29 = assay: Cytotoxicity against human HT-29 cells assessed as reduction in cell viability after 24 hrs by MTT assay; format: functional, cell-based; conditions: HT-29, 24 h; procedure, shortened: as §1
[2] = Toxicity in thioglycolate-induced mouse peritoneal macrophages assessed as reduction in cell viability after 24 hrs by MTT assay; format: cell-based; conditions: peritoneal macrophage cell
Procedure, shortened: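 Primary peritoneal macrophages from thioglycolate-injected mice exposed to a range of concentrations for 24 h. Viability read by MTT at 37 °C for 4 h, formazan dissolved in DMSO, absorbance at 540 nm. Three independent experiments in duplicate, means ± SD.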

[3] = Toxicity in thioglycolate-induced mouse peritoneal macrophages assessed as induction of apoptosis after 24 hrs by flow cytometry; format: cell-based; conditions: peritoneal macrophage cell
Procedure, shortened: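 Peritoneal macrophages collected from thioglycolate-injected mice and treated across a concentration range for 24 h. Stained with PI and analysed by flow cytometry for apoptotic percentage. Means ± SD of three independent experiments done in duplicate.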

RAW264.7 [4] = assay: Induction of apoptosis in mouse RAW264.7 cells at 1 to 25 uM after 24 hrs by flow cytometry; format: functional, cell-based
Procedure, shortened: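 RAW 264.7 cells exposed to 1–25 μM for 24 h. Stained with 0.005% (w/v) propidium iodide and analysed at once by flow cytometry. Apoptotic and necrotic fractions taken from a forward scatter versus PI fluorescence dot plot. Means ± SD of three independent experiments in triplicate.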

RAW264.7 [5] = assay: Induction of apoptosis in mouse RAW264.7 cells assessed as caspase 8 activation at 5 uM after 24 hrs by fluorimetry; format: functional, cell-based
Procedure, shortened: (§2)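 RAW cells treated with 5 μM for 24 h, with or without 40 μM z-VAD. Caspase activity read fluorimetrically in cytosolic extracts. Substrates: Ac-DEVD-AMC for caspase-3, Ac-IETD-AFC for caspase-8, Ac-LEHD-AFC for caspase-9. Means ± SD of three independent experiments run in triplicate.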

RAW264.7 [6] = assay: Induction of apoptosis in mouse RAW264.7 cells assessed as caspase 9 activation at 5 uM after 24 hrs by fluorimetry; format: functional, cell-based; procedure, shortened: as §2
RAW264.7 [7] = assay: Induction of apoptosis in mouse RAW264.7 cells assessed as caspase 3 activation at 5 uM after 24 hrs by fluorimetry; format: functional, cell-based; procedure, shortened: as §2
RAW264.7 [8] = assay: Induction of apoptosis in mouse RAW264.7 cells assessed as caspase 8 activation at 5 uM in presence of 40 uM caspase inhibitor z-VAD after 24 hrs by fluorimetric assay; format: functional, cell-based; procedure, shortened: as §2
RAW264.7 [9] = assay: Induction of apoptosis in mouse RAW264.7 cells assessed as caspase 9 activation at 5 uM in presence of 40 uM caspase inhibitor z-VAD after 24 hrs by fluorimetric assay; format: functional, cell-based; procedure, shortened: as §2
RAW264.7 [10] = assay: Induction of apoptosis in mouse RAW264.7 cells assessed as caspase 3 activation at 5 uM in presence of 40 uM caspase inhibitor z-VAD after 24 hrs by fluorimetric assay; format: functional, cell-based; procedure, shortened: as §2
RAW264.7 [11] = assay: Induction of apoptosis in mouse RAW264.7 cells at 5 uM in presence of 40 uM caspase inhibitor z-VAD after 24 hrs by flow cytometry; format: functional, cell-based
Procedure, shortened: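 RAW 264.7 cells given 5 μM for 24 h, with or without 40 μM z-VAD. Stained with 0.005% (w/v) PI and analysed by flow cytometry. Apoptotic percentage taken from a forward scatter versus PI fluorescence dot plot. Three independent experiments in triplicate, means ± SD.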

RAW264.7 [12] = assay: Increase in p53 protein expression in mouse RAW264.7 cells at 5 uM by Western blot; format: functional, cell-based
Procedure, shortened: (§3)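 RAW 264.7 cells incubated with 5 μM and sampled at several time points. Cytosolic extracts run on SDS–PAGE (10–15% gels) and blotted to PVDF. Probed for p53, Bax, Bcl-2, Bcl-xl, XIAP, IAP-1 and IAP-2, then HRP secondary and chemiluminescence. β-actin served as loading control. Protein measured by Bio-Rad assay.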

RAW264.7 [13] = assay: Increase in Bax protein expression in mouse RAW264.7 cells at 5 uM by Western blot; format: functional, cell-based; procedure, shortened: as §3
RAW264.7 [14] = assay: Decrease in Bcl-2 protein expression in mouse RAW264.7 cells at 5 uM by Western blot; format: functional, cell-based; procedure, shortened: as §3
RAW264.7 [15] = assay: Decrease in Bcl-xl protein expression in mouse RAW264.7 cells at 5 uM by Western blot; format: functional, cell-based; procedure, shortened: as §3
RAW264.7 [16] = assay: Decrease in IAP protein expression in mouse RAW264.7 cells at 5 uM by Western blot; format: functional, cell-based; procedure, shortened: as §3

## COC(=O)[C@]1(C)CCC[C@@]2(C)[C@@H]3CC[C@@H]4C[C@@]3(CC[C@@H]21)C[C@@]4(C)Cl
RAW264.7 [1]
  IC50: > 100 µM

## C=C1[C@@H]2CC=C3[C@@](CC[C@@H]4[C@](C)(C(=O)OC)CCC[C@@]34C)(C2)[C@H]1O
RAW264.7 [1]
  IC50: > 100 µM

## C=C1[C@@H]2CC[C@H]3[C@]4(C)CCC[C@@](C)(C(=O)OC)[C@H]4CC[C@]3(C2)[C@H]1O
RAW264.7 [1]
  IC50: > 100 µM

## COC(=O)[C@]1(C)CCC[C@@]2(C)[C@@H]3CC[C@@H]4C[C@]3(C=C4C)CC[C@@H]21
RAW264.7 [1]
  IC50: 100 µM

## C=C1[C@@H]2CC[C@H]3[C@]4(C)CCC[C@@](C)(C(=O)O)[C@H]4CC[C@]3(C2)[C@H]1OC(C)=O
RAW264.7 [1]
  IC50: 25 µM

## COC(=O)[C@]1(C)CCC[C@@]2(C)[C@@H]3CC[C@@H]4C[C@@]3(CC[C@@H]21)C[C@H]4C=O
RAW264.7 [1]
  IC50: > 100 µM

## C=C1C[C@@]23CC[C@@H]4[C@](C)(CO)CCC[C@@]4(C)[C@@H]2CC[C@@H]1C3
RAW264.7 [1]
  IC50: > 100 µM

## C=C1C[C@@]23CC[C@@H]4[C@](C)(C(=O)OCc5ccccc5)CCC[C@@]4(C)C2=CC[C@@H]1C3 [GRANDIFLORENIC ACID BENZYL ESTER]
RAW264.7 [1]
  IC50: 65 µM

## C=C1C(=O)[C@@]23CC[C@H]4[C@@](C)(CCC[C@@]4(C)C(=O)O)[C@@H]2CC[C@@H]1C3
RAW264.7 [1]
  IC50: 35 µM

## COC(=O)[C@]1(C)CCC[C@@]2(C)[C@@H]3CC[C@@H]4C[C@@]3(CC[C@@H]21)C(=O)C41CCN=N1 (stereo partly specified)
RAW264.7 [1]
  IC50: 100 µM

## C=C1C[C@@]23CC[C@H]4[C@@](C)(CCC[C@@]4(C)C(=O)O)[C@@H]2CC[C@@H]1C3 [KAURENOIC ACID]
RAW264.7 [1]
  IC50: > 100 µM

## COC(=O)[C@]1(C)CCC[C@@]2(C)[C@@H]3CC[C@@H]4C[C@@]3(CC[C@@H]21)C[C@H]4/C=N/O
RAW264.7 [1]
  IC50: 35 µM

## COC(=O)[C@]1(C)CCCC2(C)[C@@H]3CC[C@@H]4C[C@@]3(CC[C@@H]21)C[C@@]41CO1 (stereo partly specified)
RAW264.7 [1]
  IC50: > 100 µM

## COC(=O)[C@]1(C)CCC[C@@]2(C)C3=CC[C@@H]4C[C@@]3(CC[C@H]12)C[C@]4(O)CO
RAW264.7 [1]
  IC50: 25 µM

## C=C1C(=O)[C@@]23CC[C@@H]4[C@](C)(C(=O)OC)CCC[C@@]4(C)C2=CC[C@@H]1C3
RAW264.7 [1]
  IC50: 5 µM
HeLa
  IC50: 25 µM
HepG2
  IC50: > 100 µM
HT-29
  IC50: 25 µM
[2]
  Activity: Non-toxic
[3]
  Activity: Non-toxic
RAW264.7 [4]
  Activity: Active
RAW264.7 [5]
  Activity: Active
RAW264.7 [6]
  Activity: Active
RAW264.7 [7]
  Activity: Active
RAW264.7 [8]
  Activity: inactive
RAW264.7 [9]
  Activity: inactive
RAW264.7 [10]
  Activity: inactive
RAW264.7 [11]
  Activity: inactive
RAW264.7 [12]
  Activity: Active
RAW264.7 [13]
  Activity: Active
RAW264.7 [14]
  Activity: Active
RAW264.7 [15]
  Activity: Active
RAW264.7 [16]
  Activity: Active

## C=C1[C@@H]2CC=C3[C@@](CC[C@@H]4[C@](C)(C(=O)OC)CCC[C@@]34C)(C2)[C@H]1OC(C)=O
RAW264.7 [1]
  IC50: 35 µM

## C=C1C[C@@]23CC[C@@H]4[C@](C)(CO)CCC[C@@]4(C)C2=CC[C@@H]1C3
RAW264.7 [1]
  IC50: 35 µM

## C=C1[C@@H]2CC[C@H]3[C@]4(C)CCC[C@@](C)(C(=O)O)[C@H]4CC[C@]3(C2)[C@H]1O
RAW264.7 [1]
  IC50: > 100 µM

## COC(=O)[C@]1(C)CCC[C@@]2(C)C3=CC[C@@H]4C[C@]3(C=C4C=O)CC[C@H]12
RAW264.7 [1]
  IC50: 5 µM
HeLa
  IC50: 10 µM
HepG2
  IC50: 25 µM
HT-29
  IC50: 40 µM
[2]
  Activity: Toxic
[3]
  Activity: Toxic
RAW264.7 [4]
  Activity: Active
RAW264.7 [6]
  Activity: Active
RAW264.7 [7]
  Activity: Active
RAW264.7 [8]
  Activity: inactive
RAW264.7 [9]
  Activity: inactive
RAW264.7 [10]
  Activity: inactive
RAW264.7 [11]
  Activity: inactive
RAW264.7 [12]
  Activity: Active
RAW264.7 [13]
  Activity: Active
RAW264.7 [14]
  Activity: Active
RAW264.7 [15]
  Activity: Active
RAW264.7 [16]
  Activity: Active

## COC(=O)[C@]1(C)CCC[C@@]2(C)[C@@H]3CC[C@@H]4C[C@@]3(CC[C@@H]21)C[C@@]4(C)O
RAW264.7 [1]
  IC50: 25 µM

## COC(=O)[C@]1(C)CCC[C@@]2(C)[C@@H]3CC[C@@H]4C[C@@]3(CC[C@@H]21)C[C@H]4C [DIHYDRO KAURENOIC ACID METHYL ESTER]
RAW264.7 [1]
  IC50: 75 µM

## C=C1C[C@@]23CC[C@@H]4[C@](C)(C(=O)OC)CCC[C@@]4(C)C2=CC[C@@H]1C3 [GRANDIFLORENIC ACID METHYL ESTER]
RAW264.7 [1]
  IC50: 35 µM

## COC(=O)[C@]1(C)CCC[C@@]2(C)[C@@H]3CC[C@@H]4C[C@@]3(CC[C@@H]21)C(=O)[C@H]4CCc1ccccc1
RAW264.7 [1]
  IC50: > 100 µM

## COC(=O)[C@]1(C)CCC[C@@]2(C)[C@@H]3CC[C@@H]4C[C@]3(C=C4C=O)CC[C@@H]21
RAW264.7 [1]
  IC50: 25 µM

## C=C1C[C@@]23CC[C@@H]4[C@](C)(C(=O)O)CCC[C@@]4(C)C2=CC[C@@H]1C3 [GRANDIFLORENIC ACID]
RAW264.7 [1]
  IC50: 15 µM

## C=C1C[C@@]23CC[C@H]4[C@@](C)(CCC[C@@]4(C)C(=O)OC)[C@@H]2CC[C@@H]1C3 [KAURENOIC ACID METHYL ESTER]
RAW264.7 [1]
  IC50: 75 µM

## C=C1C[C@@]23CC[C@H]4[C@@](C)(CCC[C@@]4(C)C(=O)OCc4ccccc4)[C@@H]2CC[C@@H]1C3 [KAURENOIC ACID BENZYL ESTER]
RAW264.7 [1]
  IC50: 25 µM

## COC(=O)[C@]1(C)CCCC2(C)[C@@H]3CC[C@@H]4C[C@@]3(CC[C@@H]21)C[C@]41CO1 (stereo partly specified)
RAW264.7 [1]
  IC50: > 100 µM

## COC(=O)[C@]1(C)CCC[C@@]2(C)[C@@H]3CC[C@@H]4C[C@@]3(CC[C@@H]21)C[C@]4(O)CO
RAW264.7 [1]
  IC50: 10 µM

## COC(=O)[C@]1(C)CCC[C@@]2(C)[C@@H]3CC[C@@H]4C[C@@]3(CC[C@@H]21)C[C@@]4(C)OC
RAW264.7 [1]
  IC50: > 100 µM

## C=C1[C@@H]2CC[C@H]3[C@]4(C)CCC[C@@](C)(C(=O)OC)[C@H]4CC[C@]3(C2)[C@H]1OC(C)=O
RAW264.7 [1]
  IC50: 25 µM

Reference: ChEMBL document CHEMBL1156919, “Synthesis and induction of apoptosis signaling pathway of ent-kaurane derivatives” (Bioorg Med Chem, 2010)
